Like-named read-outs stand apart in the source and are kept apart here. Each block holds one compound with its values, some of them ahead of it.
What was measured:
in vivo = format: in vivo, Sprague-Dawley (SD) rats; details: for AUC(0-t): AUC0–t; for AUC(0-inf): AUC0–∞; for MRT last: MRT0–t; for MRT inf: MRT0–∞; for half-life: t1/2, rats
Ugt1a7 = assay: qRT-PCR mRNA expression in rat liver and intestine after 7 days of dosing; format: in vivo; details: either the liver or the intestine of rats, after multiple doses
Method in brief: (§1)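 Rats (n = 6/group) gavaged daily for 7 days with test compound: 2.5 or 1 mg/kg in 0.5% CMC-Na, or 100 mg/kg in 0.5% CMC-Na with 5% DMSO. Liver and intestine harvested under chloral hydrate and stored at −80 °C. TRNzol RNA extraction; 1 μg RNA reverse-transcribed. qPCR: 95 °C 15 min, then 40 cycles of 95 °C 10 s/60 °C 32 s. […] reference; 2^−ΔΔCT.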

P-gp = assay: as above; format: in vivo; details: after multiple doses
Method in brief: as §1

Oatp1b2 = assay: qRT-PCR mRNA expression in rat liver after 7 days of dosing; format: in vivo; details: after multiple doses
Method in brief: as §1

[1] = Stability of analytes in rat plasma; format: physicochemical; details: n = 6
[2] = ref Chen et al., 2021, Zhang et al.; cited from earlier work
[3] = format: in vivo, Sprague-Dawley (SD) rats; details: for AUC(0-t): AUC0–t; for AUC(0-t) / Cmax / MRT last / MRT inf / Tmax / half-life / CLz / Vz: n = 6; for MRT last: MRT0–t; for MRT inf: MRT0–∞; for half-life: t1/2, rats
Ugt2b7 = assay: qRT-PCR mRNA expression in rat liver and intestine after 7 days of dosing; format: in vivo; details: after administration for seven consecutive days
Method in brief: as §1

[4] = tested on: patients with advanced HCC; details: ref Llovet et al., 2008, cited from earlier work
[5] = ref Lathia et al., 2006; cited from earlier work
[6] = Sprague-Dawley, rat, in vivo, po, 1 mg/kg, rats, henagliflozin 1 mg/kg after sorafenib 100 mg/kg for 7 consecutive days, n = 6
[7] = Sprague-Dawley, rat, in vivo, po, 1 mg/kg, rats, henagliflozin 1 mg/kg oral, alone, n = 6
[8] = rats, henagliflozin 1 mg/kg after sorafenib 100 mg/kg for 7 consecutive days, n = 6
[9] = rats, henagliflozin and sorafenib, versus control group
[10] = Autosampler (15 °C) for 6 h, nominal 10 ng/mL
[11] = Autosampler (15 °C) for 6 h, nominal 800 ng/mL
[12] = Autosampler (15 °C) for 6 h, nominal 1,500 ng/mL
[13] = Room temperature for 4 h, nominal 10 ng/mL
[14] = Room temperature for 4 h, nominal 800 ng/mL
[15] = Room temperature for 4 h, nominal 1,500 ng/mL
[16] = Three freeze–thaw cycles (−80 °C to 25 °C), nominal 10 ng/mL
[17] = Three freeze–thaw cycles (−80 °C to 25 °C), nominal 800 ng/mL
[18] = Three freeze–thaw cycles (−80 °C to 25 °C), nominal 1,500 ng/mL
[19] = −80 °C for 30 days, nominal 10 ng/mL
[20] = −80 °C for 30 days, nominal 800 ng/mL
[21] = −80 °C for 30 days, nominal 1,500 ng/mL
[22] = Sprague-Dawley, rat, plasma, po, 100 mg/kg, rats, sorafenib 100 mg/kg after empagliflozin […] for 7 consecutive days
[23] = Sprague-Dawley, rat, plasma, po, 100 mg/kg, rats, sorafenib 100 mg/kg after henagliflozin 1 mg/kg for 7 consecutive days
[24] = Sprague-Dawley, rat, plasma, po, 100 mg/kg, rats, sorafenib 100 mg/kg by gavage, alone
[25] = rats, after empagliflozin, versus sorafenib alone group
[26] = rats, coadministered with henagliflozin, versus sorafenib alone
[27] = rats, sorafenib 100 mg/kg after empagliflozin […] for 7 consecutive days
[28] = rats, sorafenib 100 mg/kg after henagliflozin 1 mg/kg for 7 consecutive days
[29] = rats, sorafenib 100 mg/kg by gavage, alone

AUC(0-t) (in vivo; [6]): 3450 ng·h/mL
AUC(0-t) (in vivo; [7]): 1920 ng·h/mL
AUC(0-inf) (in vivo; [6]): 3460 ng·h/mL
AUC(0-inf) (in vivo; [7]): 1950 ng·h/mL
Cmax (in vivo; Sprague-Dawley, rat, in vivo, po, 1 mg/kg, Cmax, rats, henagliflozin 1 mg/kg oral, alone, n = 6): 197 ± 36.9 ng/mL
MRT last (in vivo; [6]): 9.36 ± 3.63 h
MRT last (in vivo; [7]): 7.84 ± 1.68 h
MRT inf (in vivo; [6]): 9.49 ± 3.57 h
MRT inf (in vivo; [7]): 8.49 ± 2.86 h
Tmax (in vivo; [6]): 1.33 ± 1.36 h
Tmax (in vivo; [7]): 3.25 ± 1.67 h
half-life (in vivo; Sprague-Dawley, rat, in vivo, po, 1 mg/kg, henagliflozin 1 mg/kg after sorafenib 100 mg/kg for 7 consecutive days, n = 6): 5.1 ± 1.31 h
half-life (in vivo; Sprague-Dawley, rat, in vivo, po, 1 mg/kg, henagliflozin 1 mg/kg oral, alone, n = 6): 5.11 ± 3.62 h
CLz (in vivo; [8]): 5 ± 0.83 mL/min/kg
Vz (in vivo; [8]): 2.25 ± 0.77 L/kg
CLz (in vivo; rats, henagliflozin 1 mg/kg oral, alone, n = 6): 8.83 ± 1.7 mL/min/kg
differences in Tmax, t1/2, Vz/F, MRT0–t and MRT0–∞ of henagliflozin (in vivo; rats, henagliflozin and sorafenib versus control): no significant differences
increase of AUC0–t of henagliflozin (in vivo; [9]): 79.1%
increase of AUC0–∞ of henagliflozin (in vivo; [9]): 77.7%
Stability: Accuracy (RE%) [1, 10]: −4.33%
Stability: Mean ± SD measured concentration [1, 10]: 9.57 ± 0.87 ng/mL
Stability: Accuracy (RE%) [1, 11]: −1.90%
Stability: Mean ± SD measured concentration [1, 11]: 784.83 ± 31.98 ng/mL
Stability: Accuracy (RE%) [1, 12]: −4.22%
Stability: Mean ± SD measured concentration [1, 12]: 1,436.67 ± 29.44 ng/ml
Stability: Accuracy (RE%) [1, 13]: −0.28%
Stability: Mean ± SD measured concentration [1, 13]: 9.97 ± 0.73 ng/mL
Stability: Accuracy (RE%) [1, 14]: −4.63%
Stability: Mean ± SD measured concentration [1, 14]: 763.00 ± 31.79 ng/mL
Stability: Accuracy (RE%) [1, 15]: −2.00%
Stability: Mean ± SD measured concentration [1, 15]: 1,470.00 ± 59.67 ng/ml
Stability: Accuracy (RE%) [1, 16]: −1.70%
Stability: Mean ± SD measured concentration [1, 16]: 9.83 ± 0.95 ng/mL
Stability: Accuracy (RE%) [1, 17]: −3.65%
Stability: Mean ± SD measured concentration [1, 17]: 770.83 ± 18.66 ng/mL
Stability: Accuracy (RE%) [1, 18]: 0.56%
Stability: Mean ± SD measured concentration [1, 18]: 1,508.33 ± 72.78 ng/ml
Stability: Accuracy (RE%) [1, 19]: −1.12%
Stability: Mean ± SD measured concentration [1, 19]: 9.89 ± 0.95 ng/mL
Stability: Accuracy (RE%) [1, 20]: −1.35%
Stability: Mean ± SD measured concentration [1, 20]: 789.17 ± 38.83 ng/mL
Stability: Accuracy (RE%) [1, 21]: −2.11%
Stability: Mean ± SD measured concentration [1, 21]: 1,468.33± 53.45 ng/ml
Structure (SMILES): CCOc1ccc(Cc2cc([C@@]34OC[C@@](CO)(O3)[C@@H](O)[C@H](O)[C@H]4O)ccc2Cl)cc1F [Henagliflozin]
change in the expression of Ugt1a7 (Ugt1a7): no significant change
decrease of mRNA expression of P-gp (P-gp; rat intestine): 43.2%
decrease of mRNA expression of P-gp (P-gp; rat liver): 27.1%
decrease of mRNA expression of Oatp1b2 (Oatp1b2): 38.4%
eliminated by the fecal route [2]: 50%
eliminated by the renal route [2]: 30%

Structure (SMILES): CNC(=O)c1cc(Oc2ccc(NC(=O)Nc3ccc(Cl)c(C(F)(F)F)c3)cc2)ccn1 [Sorafenib]
AUC(0-inf) ([3]; Sprague-Dawley, rat, plasma, po, 100 mg/kg): 20600 ng·h/mL
AUC(0-t) [3, 22]: 37000 ng·h/mL
AUC(0-t) [3, 23]: 33500 ng·h/mL
AUC(0-t) [3, 24]: 20000 ng·h/mL
Cmax [3, 22]: 1860 ng/mL
Cmax [3, 23]: 1230 ng/mL
Cmax [3, 24]: 967 ± 176 ng/mL
MRT last [3, 22]: 28.7 ± 11.5 h
MRT last [3, 23]: 51 ± 11.1 h
MRT last [3, 24]: 37.2 ± 11.4 h
MRT inf [3, 23]: 66 ± 24.8 h
MRT inf [3, 24]: 40.5 ± 13.4 h
Tmax [3, 23]: 5.67 ± 2.58 h
Tmax [3, 24]: 4.33 ± 2.07 h
half-life ([3]; Sprague-Dawley, rat, plasma, po, 100 mg/kg, sorafenib 100 mg/kg after empagliflozin […] for 7 consecutive days): 47.6 ± 32.2 h
half-life ([3]; Sprague-Dawley, rat, plasma, po, 100 mg/kg, sorafenib 100 mg/kg after henagliflozin 1 mg/kg for 7 consecutive days): 28.6 ± 21.7 h
half-life ([3]; Sprague-Dawley, rat, plasma, po, 100 mg/kg, sorafenib 100 mg/kg by gavage, alone): 18.7 ± 4.85 h
decrease of CLz/F of sorafenib ([3]; rats, after empagliflozin, versus control group): 45%
increase of AUC0–t of sorafenib [3, 25]: 84%
increase of AUC0–∞ of sorafenib [3, 25]: 93%
increase of Cmax of sorafenib [3, 25]: 92%
increase of AUC0–t of sorafenib [3, 26]: 67%
increase of AUC0–∞ of sorafenib [3, 26]: 80%
CLz [3, 27]: 53.3 ± 33.5 mL/min/kg
Vz [3, 27]: 201.55 ± 161.11 L/kg
CLz [3, 28]: 46.8 ± 10.8 mL/min/kg
Vz [3, 28]: 110.19 ± 73.12 L/kg
CLz [3, 29]: 97 ± 43.2 mL/min/kg
Vz [3, 29]: 93.83 ± 63.20 L/kg
downregulation of mRNA expression of Ugt2b7 (Ugt2b7; rat intestine): 68.3%
effect on the expression of Ugt2b7 (Ugt2b7; rat liver): did not significantly affect
HR (overall survival versus control group) ([4]; 95% confidence interval [0.55–0.87], P < 0.001): 0.69
median overall survival ([4]; patients in the sorafenib group, phase 3 versus placebo): 10.7 months
administered dose eliminated as oxidative metabolites [5]: less than 5%
administered dose removed from the body through glucuronidation [5]: 15%

— PMC12248229 (PeerJ, 2025)
